PAFAH1B3 FP inh: blocks human PAF acetylhydrolase 1B catalytic subunit 3; inhibition, % at 3.39 µM; recombinant PAFAH1B3, FP-rhodamine probe, fluorescence polarization; 340,000 compounds, 0.28% hits; Q15102;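 active = inhibition above the screen-wide average of all tested compounds plus 3 SD, cut at about 25% in these data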;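 note: 0% = enzyme with DMSO only and 100% = wells lacking PAFAH1B3 protein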
Target sequence (Q15102 whole entry, looked up): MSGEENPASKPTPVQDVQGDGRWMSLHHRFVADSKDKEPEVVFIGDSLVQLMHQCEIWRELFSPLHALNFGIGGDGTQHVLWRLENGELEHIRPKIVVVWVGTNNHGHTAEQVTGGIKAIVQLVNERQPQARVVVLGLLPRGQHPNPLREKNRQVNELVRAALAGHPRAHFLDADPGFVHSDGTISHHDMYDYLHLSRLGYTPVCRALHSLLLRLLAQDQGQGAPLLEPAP
UCH37 DUB inh: human UCH37 deubiquitinating enzyme inhibition; Q9Y5K5; purified proteasome/UCH37, Ub-AMC cleavage fluorescence; inhibition, % (no concentration beside the values); 330,000 compounds, 0.33% hits; AID 588478;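 active = mean inhibition over replicate wells above about 20%, limit read from the data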;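 note: 0% = compound-free wells with enzyme and 100% = wells lacking proteasome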
Target sequence (Q9Y5K5 whole entry, looked up): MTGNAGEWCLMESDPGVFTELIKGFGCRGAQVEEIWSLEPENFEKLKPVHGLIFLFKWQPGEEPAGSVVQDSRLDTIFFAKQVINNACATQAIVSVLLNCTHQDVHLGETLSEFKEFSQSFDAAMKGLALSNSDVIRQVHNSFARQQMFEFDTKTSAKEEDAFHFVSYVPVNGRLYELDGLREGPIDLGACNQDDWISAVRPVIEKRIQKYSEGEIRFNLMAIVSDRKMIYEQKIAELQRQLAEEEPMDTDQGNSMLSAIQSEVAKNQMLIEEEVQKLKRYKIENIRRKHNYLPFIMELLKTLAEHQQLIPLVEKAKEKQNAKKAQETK
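Signal – fluorescence, ex 355 nm, em 460 nm · System – Proteasome-bound UCH37 · Input – 0.15 nM proteasome as dispensed · Timing – 30 min preincubation with enzyme, 25 min cleavage at room temperature · Read-out basis – percent inhibition of cleavage signal versus uninhibited and no-proteasome wells · Medium – Tris-HCl pH 7.4 with ATP-MgCl2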
pPAFAH FP inh: inhibitors of human plasma PAF acetylhydrolase (pPAFAH) | recombinant pPAFAH, FP-rhodamine probe fluorescence polarization | inhibition, % at 3.39 µM | 330,000 compounds, 1.5% hits | Q13093;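 active = inhibition above the mean inhibition across the screen plus 3 SD, cut at about 25% in these data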;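 note: inhibitors block binding of the rhodamine activity-based probe so polarization drops; 0% = enzyme with DMSO and 100% = wells lacking pPAFAH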
PAFAH2 FP inh: inhibitors of human PAFAH2. 340,000 compounds, 0.99% hits. inhibition, % at 3.39 µM. Q99487. AID 492956. recombinant PAFAH2, FP-rhodamine activity probe, fluorescence polarization;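 active = inhibition above the mean over all tested compounds plus 3 SD, cut at about 30% in these data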;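 note: inhibitors block probe labeling of enzyme so polarization drops; 0% = enzyme with DMSO and 100% = wells lacking PAFAH2 protein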
GRIN3A LBD mod: modulators (binders) of human NR3A ligand-binding domain | NR3A LBD differential scanning fluorimetry, Tm shift; 0% = protein alone, 100% = glycine-bound protein | Tm shift relative to glycine control, % at 25 µM | 340,000 compounds, 2.5% hits | AID 1259313;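 active = melting temperature shift of at least 10% of the positive control shift, at one fixed dose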
PAFAH1B2 inh: PAFAH1B2 (human) inhibition. P68402. recombinant PAFAH1B2, FP-rhodamine activity probe, fluorescence polarization. inhibition, % at 3.39 µM. 340,000 compounds, 1.2% hits. AID 492953;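 active = inhibition above the mean of all tested compounds plus 3 SD, cut at about 24% in these data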;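 note: 0% = enzyme with DMSO and 100% = wells lacking PAFAH1B2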
The depositor's hits bear a star. An excerpt weighted towards active compounds, which were near 4.8% of everything screened.

Results for O=C(Nc1ccc(N2C(=O)C3C4C=CC(C4)C3C2=O)cc1)Nc1nncs1 (centres undefined) ?
PAFAH1B3 FP inh: 5; UCH37 DUB inh: 5; pPAFAH FP inh: 8; PAFAH2 FP inh: -4; GRIN3A LBD mod: -7; PAFAH1B2 inh: 5

How did N#C/C(=C\c1ccc(-c2ccccc2[N+](=O)[O-])o1)C(=O)Nc1nc(-c2cccs2)cs1 do in these assays?
PAFAH1B3 FP inh: 16; UCH37 DUB inh: 14; pPAFAH FP inh: 30*; PAFAH2 FP inh: 22; GRIN3A LBD mod: 12*; PAFAH1B2 inh: 4

What do the screens show for `O=C(NN=Cc1cccc(O)c1)c1ccc(COc2ccc3c(c2)CCC3)o1`?
UCH37 DUB inh: 3

What do the screens show for `CCN(CC)Cc1c(C(=O)NN=Cc2cccc3ccccc23)nnn1-c1nonc1N`?
UCH37 DUB inh: 4

Results for COc1ccccc1C=NNC(=O)c1cccc(OC(F)(F)C(F)F)c1 ?
UCH37 DUB inh: -2

How did O=C(NN=Cc1cccs1)c1ccccc1-n1cccc1 do in these assays?
UCH37 DUB inh: 5

How did Cc1ccc(C(=O)Nc2nc3ccc(S(C)(=O)=O)cc3s2)o1 do in these assays?
PAFAH1B3 FP inh: 5; UCH37 DUB inh: 7; pPAFAH FP inh: 1; PAFAH2 FP inh: -10; GRIN3A LBD mod: 1; PAFAH1B2 inh: 1

What do the screens show for `COC(=O)c1ccccc1NCc1cc(=O)oc2cc(O)c(O)cc12`?
PAFAH1B3 FP inh: 17; UCH37 DUB inh: -32; pPAFAH FP inh: 82*; PAFAH2 FP inh: 31*; GRIN3A LBD mod: -6; PAFAH1B2 inh: 44*

What do the screens show for `O=C(N/N=C/c1ccc(-c2ccccc2[N+](=O)[O-])o1)c1cccnc1`?
PAFAH1B3 FP inh: 16; pPAFAH FP inh: 11; PAFAH2 FP inh: 10; GRIN3A LBD mod: 1; PAFAH1B2 inh: 11

What do the screens show for `COc1cccc(C=Nn2c(-c3ccco3)nc3ccccc3c2=O)c1`?
UCH37 DUB inh: 7

How did O=C(COC(=O)c1cccnc1Cl)Nc1ncc(Cl)cc1Cl do in these assays?
PAFAH1B3 FP inh: 0; UCH37 DUB inh: 0; pPAFAH FP inh: 4; PAFAH2 FP inh: 9; GRIN3A LBD mod: -1; PAFAH1B2 inh: 6

How did COc1ccc(OCC(=O)Nc2ccc(N3CCCCC3)cc2)cc1 do in these assays?
PAFAH1B3 FP inh: 9; UCH37 DUB inh: 2; pPAFAH FP inh: 3; PAFAH2 FP inh: 8; GRIN3A LBD mod: 19*; PAFAH1B2 inh: 7

Results for COC(=O)C1=C(C)NC2=C(C(=O)c3ccccc32)C1c1cccc(OC)c1 (centres undefined) ?
PAFAH1B3 FP inh: 10; UCH37 DUB inh: 8; pPAFAH FP inh: 5; PAFAH2 FP inh: 11; GRIN3A LBD mod: -2; PAFAH1B2 inh: 3

How did O=[N+]([O-])c1cccc(-c2nc(-c3ccccc3)c(-c3cccs3)[nH]2)c1 do in these assays?
PAFAH1B3 FP inh: -3; UCH37 DUB inh: -1; pPAFAH FP inh: 0; PAFAH2 FP inh: 5; GRIN3A LBD mod: 5; PAFAH1B2 inh: 2

Results for ON=C1CCCc2ccc3ccccc3c21 ?
UCH37 DUB inh: 6

Results for COc1ccc(-c2cc(C(=O)N3CCN(c4ccccc4)CC3)c3ccccc3n2)cc1OC ?
PAFAH1B3 FP inh: -9; UCH37 DUB inh: -10; pPAFAH FP inh: 4; PAFAH2 FP inh: -5; GRIN3A LBD mod: 0; PAFAH1B2 inh: 4

How did COc1ccccc1CC1S/C(=N/N=Cc2ccco2)NC1=O (centres undefined) do in these assays?
UCH37 DUB inh: 10

What do the screens show for `COc1ccc(C2C(C#N)=C(N)Oc3c2sc2nc(C)cc(C)c32)cc1` (centres undefined)?
PAFAH1B3 FP inh: -4; pPAFAH FP inh: 6; PAFAH2 FP inh: 13; GRIN3A LBD mod: -2; PAFAH1B2 inh: -3

Results for CCN(c1ccccc1)c1nc(=O)c2cccnc2s1 ?
PAFAH1B3 FP inh: 12; UCH37 DUB inh: -4; pPAFAH FP inh: 3; PAFAH2 FP inh: 5; GRIN3A LBD mod: 1; PAFAH1B2 inh: 8

Results for COc1cc(C2=NOC(C(=O)N3CCOCC3)C2)cc(OC)c1OC (centres undefined) ?
PAFAH1B3 FP inh: 6; UCH37 DUB inh: 3; pPAFAH FP inh: -5; PAFAH2 FP inh: -4; GRIN3A LBD mod: 13*; PAFAH1B2 inh: 4

What do the screens show for `COc1ccccc1OCC(O)CO` (centres undefined)?
PAFAH1B3 FP inh: 13; UCH37 DUB inh: 1; pPAFAH FP inh: 0; PAFAH2 FP inh: 2; GRIN3A LBD mod: -2; PAFAH1B2 inh: 1

Results for CC(C)S(=O)(=O)c1csc(NC(=O)Nc2ccc(Cl)cc2)c1 ?
PAFAH1B3 FP inh: 12; UCH37 DUB inh: 4; pPAFAH FP inh: -3; PAFAH2 FP inh: 11; GRIN3A LBD mod: 33*; PAFAH1B2 inh: 5

Results for COC(=O)c1ccc(CN(c2ccc(C(=O)O)c(O)c2)S(=O)(=O)c2ccc(Cl)c([N+](=O)[O-])c2)cc1 ?
PAFAH1B3 FP inh: 7; UCH37 DUB inh: 3; pPAFAH FP inh: 21; PAFAH2 FP inh: -3; GRIN3A LBD mod: 22*; PAFAH1B2 inh: 7

What do the screens show for `CC(C)(C)OC(=O)CNC(=O)c1[nH]cnc1C(=O)NC1CCN(C(=O)OC(C)(C)C)CC1`?
PAFAH1B3 FP inh: 1; UCH37 DUB inh: -1; pPAFAH FP inh: 2; PAFAH2 FP inh: -1; GRIN3A LBD mod: -1; PAFAH1B2 inh: 0

What do the screens show for `OC12CCCCC1C(c1ccc3c(c1)OCO3)N(Cc1ccc(F)cc1)CC2` (centres undefined)?
PAFAH1B3 FP inh: -1; UCH37 DUB inh: 29*; pPAFAH FP inh: 0; PAFAH2 FP inh: 6; GRIN3A LBD mod: -3; PAFAH1B2 inh: 0

Results for CN1CCc2c(sc(N=Cc3cccs3)c2C(N)=O)C1 ?
UCH37 DUB inh: -28

Results for O=C(O)c1cc2c(s1)-c1ccccc1CC2 ?
PAFAH1B3 FP inh: 6; UCH37 DUB inh: -493; pPAFAH FP inh: -4; PAFAH2 FP inh: 0; GRIN3A LBD mod: -3; PAFAH1B2 inh: 6

Results for CCOc1ccc2ccccc2c1C=NNC(=O)OC ?
UCH37 DUB inh: -31

How did c1ccc(Nc2ccc(-n3ccnc3)nn2)cc1 do in these assays?
PAFAH1B3 FP inh: -4; UCH37 DUB inh: 5; pPAFAH FP inh: 5; PAFAH2 FP inh: -2; GRIN3A LBD mod: -6; PAFAH1B2 inh: 1

Results for Cn1c(-c2ccsc2)c(-c2cccs2)c2cc(-c3ccc4cc[nH]c4c3)ccc21 ?
PAFAH1B3 FP inh: 6; UCH37 DUB inh: 5; pPAFAH FP inh: 4; PAFAH2 FP inh: -3; GRIN3A LBD mod: 11*; PAFAH1B2 inh: 6

How did Nc1nonc1-n1nnc(C(=O)NN=C/C=C/c2ccccc2)c1CSC1=NCCS1 do in these assays?
UCH37 DUB inh: 3

What do the screens show for `O=C(NC1CSCC1=NO)c1ccccc1` (centres undefined)?
UCH37 DUB inh: 4

How did COc1ccc(NC(=O)ON=Cc2ccncc2)cc1 do in these assays?
UCH37 DUB inh: 4

What do the screens show for `CCOC(=O)c1sc(Nc2nc3c(OC)cccc3s2)cc1C`?
PAFAH1B3 FP inh: 15; UCH37 DUB inh: -86; pPAFAH FP inh: 19; PAFAH2 FP inh: -8; GRIN3A LBD mod: 22*; PAFAH1B2 inh: 12

Results for COc1cc(NC(=O)c2cc3ccccc3cc2O)c(OC)cc1Cl ?
PAFAH1B3 FP inh: 8; UCH37 DUB inh: -203; pPAFAH FP inh: 9; PAFAH2 FP inh: 6; GRIN3A LBD mod: 33*; PAFAH1B2 inh: 2

Source: PubChem
